Experimental data gathered from unrelated publications.
Target: Sodium-dependent serotonin transporter (SLC6A4, Homo sapiens, UniProt P31645)

CCCNc1nc2ccccc2n1Cc1ccc(Cl)cc1
inhibition (ligand displacement; 10 µM): -8.27%

CCN(CC)c1ccc(C2Nc3ccc(C(=O)c4ccccc4)cc3NC3=C2C(=O)CC(C)(C)C3)cc1 (stereo not shown)
inhibition (ligand displacement, radioligand; 10 µM): 57%

CCN(Cc1ccccc1C(F)(F)F)C(=O)C1CCN(S(=O)(=O)c2ccc3[nH]ncc3c2)CC1
inhibition (ligand displacement, radioligand; 10 µM): 2%

O=C1N=C(N2CCCCN2)S/C1=C\c1ccc(F)cc1O
inhibition (ligand displacement, radioligand; 10 µM): < 10%

CN1CCN(CCCOc2ccc(=O)n(-c3ccc(Cl)c(Cl)c3)n2)CC1
inhibition (ligand displacement; 1 µM): 21.7%

COc1cc(NC(C)=O)c(Cl)cc1C(=O)Nc1nccs1
inhibition (cell-free assay; 10 µM): -12.3%

COc1ccc(-n2nc(OCCCN3CCCCC3)ccc2=O)cc1
inhibition (ligand displacement; 1 µM): 43.6%

CN(C)CCCN1c2ccccc2CCc2ccccc21
inhibition (transporter uptake, inhibitor, radiometric; COS-7; 4 nM): 19.6%

O=C(c1ccc(Cl)cc1)N(Cc1ccccc1)C1CCCCC1
inhibition (cell-free assay; 10 µM): -7.1%

N#Cc1cc(Cn2c(N3CCCC3)nc3ccccc32)ccc1F
inhibition (ligand displacement; 10 µM): -16.9%
